Measured values from different studies.
Lines come from different studies, so protocols differ.
Observed: cell growth or viability

COc1nc(NCc2cn(-c3ccc(C(=O)Nc4ccc(C(F)(F)F)cc4)cc3)nn2)nc(OC)n1
IC50 (Caco-2; MTT; 72 h): 0.171 µM

CC(C)Oc1ccc(S(=O)(=O)c2ccc(Oc3cc(OCC(N)=O)c(C(=O)C(Cl)Cl)cc3[N+](=O)[O-])cc2)cc1
IC50 (NCI-H1650; MTT; 72 h): 0.46 µM

COc1nc(NCc2cn(-c3ccc(C(N)=O)cc3)nn2)nc(OC)n1
IC50 (Caco-2; MTT; 72 h): 0.97 µM

CCCOc1nc(-c2cccc(O)c2)cc(-c2cc3ccccc3nc2N2CCOCC2)c1C#N
IC50 (Caco-2; MTT; 72 h): 0.13 µM

COc1cc2c3c(n(CCCN4CCOCC4)c(=O)c2cc1OC)-c1nc2c(cc1C3=O)OCO2
IC50 (TC-32; MTS; 72 h): 0.569 µM

CC1(C)CCC(CN2CCN(c3ccc(C(=O)NS(=O)(=O)c4ccc(NCC5CCOCC5)c([N+](=O)[O-])c4)c(Oc4cnc5[nH]ccc5c4)c3)CC2)=C(c2ccc(Cl)cc2)C1
IC50 (SU-DHL-4; ATP luminescence; 48 h): 0.025 µM

COc1nc(NCc2cn(-c3ccc(NC(=O)c4ccc(C)cc4)cc3)nn2)nc(OC)n1
IC50 (Caco-2; MTT; 72 h): 0.751 µM

COc1cc2c3c(n(CCCNCCO)c(=O)c2cc1OC)-c1nc2c(cc1C3=O)OCO2
IC50 (TC-32; MTS; 72 h): 0.104 µM

C=C(F)C(=O)N1CCN(c2nc(OC[C@@H]3CCCN3C)nc3c2CCN(c2cccc4cccc(Cl)c24)C3)C[C@@H]1CC#N
IC50 (HCC44; ATP luminescence; 3D culture): 0.00382 µM

N[C@H]1CC[C@H](N[C@@H]2C[C@H]2c2ccccc2)CC1
IC50 (TC-32; resazurin): 178 µM

COc1nc(NCc2cn(-c3ccc(NC(=O)c4ccccc4)cc3)nn2)nc(OC)n1
IC50 (Caco-2; MTT; 72 h): 0.766 µM

C=CC(=O)N1CCN(c2nc(=O)n(-c3c(C)ccnc3C(C)C)c3nc(-c4c(O)cccc4F)c(F)cc23)[C@@H](C)C1
IC50 (HCC44; ATP luminescence): > 10 µM

CCCOc1nc(-c2cccc(O)c2)cc(-c2cc3cc(OC)ccc3nc2N2CCOCC2)c1C#N
IC50 (Caco-2; MTT; 72 h): 0.0422 µM

COc1nc(NCc2cn(-c3ccc(NC(=O)c4ccc([N+](=O)[O-])cc4)cc3)nn2)nc(OC)n1
IC50 (Caco-2; MTT; 72 h): 0.658 µM

CCOc1nc(-c2cccc(O)c2)cc(-c2cc3cc(Cl)ccc3nc2N2CCOCC2)c1C#N
IC50 (Caco-2; MTT; 72 h): 0.117 µM

CCNCCCn1c2c(c3cc(OC)c(OC)cc3c1=O)C(=O)c1cc3c(nc1-2)OCO3
IC50 (TC-32; MTS; 72 h): 0.053 µM
